Source: ChEMBL document CHEMBL4196126, “Optimization of 3-Pyrimidin-4-yl-oxazolidin-2-ones as Orally Bioavailable and Brain Penetrant Mutant IDH1 Inhibitors” (ACS Med Chem Lett, 2018)
Values after ≈ are worked out from the molar mass of the structure shown. Values belong to the molecule of their own block, whether it stands above or below them.

Key:
[1] = target: T1, Isocitrate dehydrogenase [NADP] cytoplasmic (Homo sapiens, UniProt O75874, R132H); test: Inhibition of IDH1 R132H mutant (unknown origin) expressed in HCT116 cells assessed as reduction in 2-HG levels after 48 hrs by LC-MS/MS analysis; type: cell-based
[2] = Intrinsic clearance in rat liver microsomes at 1 uM in presence of NADPH by LC-MS/MS analysis; type: ADME, microsome; settings: read-out: CLH
[3] = target: T1, Isocitrate dehydrogenase [NADP] cytoplasmic; test: Inhibition of IDH1 R132H mutant (unknown origin) using alphaKG as substrate in presence of NADPH by LC-MS/MS analysis
[4] = Clearance in Sprague-Dawley rat plasma at 1 mg/kg, iv or 10 mg/kg, po by mass spectrometry based HPLC method; type: ADME, organism-based
Method in brief: (§1)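 Rats and mice received a single 1 mg/kg intravenous dose and a 10 mg/kg oral dose. Plasma clearance was taken from the intravenous arm. Oral AUC and oral bioavailability were taken from the oral arm.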

[5] = AUC in Sprague-Dawley rat at 10 mg/kg, po by mass spectrometry based HPLC method; type: ADME, organism-based; settings: in vivo; method in brief: as §1
[6] = Oral bioavailability in Sprague-Dawley rat at 10 mg/kg by mass spectrometry based HPLC method; type: ADME, organism-based; settings: in vivo; method in brief: as §1
[7] = Intrinsic clearance in mouse liver microsomes; type: ADME, microsome; settings: read-out: CLH
[8] = Intrinsic clearance in human liver microsomes; type: ADME, microsome; settings: read-out: CLH
[9] = Solubility of the compound at pH 6.8; type: physicochemical; settings: buffer
[10] = Ratio of AUC in Sprague-Dawley rat brain to plasma at 1 mg/kg, iv or 10 mg/kg, po; type: ADME, organism-based; settings: read-out: Ratio AUC
[11] = Plasma protein binding in rat plasma at 5 uM after 4 hrs by rapid equilibrium dialysis based LC/MS/MS method
[12] = Plasma protein binding in mouse plasma at 5 uM after 4 hrs by rapid equilibrium dialysis based LC/MS/MS method
[13] = Clearance in C57BL/6 mouse plasma at 1 mg/kg, iv or 10 mg/kg, po by mass spectrometry based HPLC method; type: ADME, organism-based; method in brief: as §1
[14] = AUC in C57BL/6 mouse at 10 mg/kg, po by mass spectrometry based HPLC method; type: ADME, organism-based; settings: in vivo; method in brief: as §1
[15] = Oral bioavailability in C57BL/6 mouse at 10 mg/kg by mass spectrometry based HPLC method; type: ADME, organism-based; settings: in vivo; method in brief: as §1
[16] = target: Isocitrate dehydrogenase [NADP] cytoplasmic (Homo sapiens, UniProt O75874); test: Inhibition of wild-type IDH1 (unknown origin) assessed as NADPH production using isocitrate as substrate by fluorescence assay
[17] = target: T1, Isocitrate dehydrogenase [NADP] cytoplasmic; test: Inhibition of IDH1 R132H mutant (unknown origin) assessed as NADPH consumption using alpha-ketoglutarate as substrate by fluorescence assay
[18] = target: Isocitrate dehydrogenase [NADP] cytoplasmic (Homo sapiens, UniProt O75874, R132C); test: Inhibition of IDH1 R132C mutant (unknown origin) assessed as NADPH consumption using alpha-ketoglutarate as substrate by fluorescence assay
[19] = organism: Homo sapiens; test: Selectivity ratio of IC50 for wild-type IDH1 (unknown origin) to IC50 for IDH1 R132H mutant (unknown origin)
[20] = organism: Homo sapiens; test: Selectivity ratio of IC50 for wild-type IDH1 (unknown origin) to IC50 for IDH1 R132C mutant (unknown origin)
[21] = test system: Mus musculus; test: Time at which unbound plasma concentration stays above cellular IDH1 R132H mutant inhibitory IC50 in HSD athymic nude mouse xenografted with human HCT116 cells; type: ADME, organism-based; settings: in vivo
Method in brief: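 After a single 150 mg/kg oral dose in HCT116-IDH1 R132H/+ xenograft mice, unbound plasma concentration was estimated from total plasma levels corrected by mouse plasma protein binding. It was then followed over time against the HCT116-IDH1 R132H/+ cellular IC50.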

[22] = test system: Mus musculus; test: In vivo inhibition of IDH1 R132H mutant in HSD athymic nude mouse tumor xenografted with human HCT116 cells assessed as reduction in 2-HG level at 150 mg/kg, po measured 16 to 24 hrs post dose by LC-MS/MS analysis relative to control; type: functional; settings: HCT-116, po
Method in brief: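 Mice bearing HCT116-IDH1 R132H/+ xenograft tumors received a single 150 mg/kg oral dose. 2-HG was measured in tumor tissue and expressed as percent inhibition relative to vehicle-treated tumors over a 16−24 h post-dose window. Plasma drug concentrations were measured alongside.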

T1 sequence (O75874 2-414 R132H limits assumed): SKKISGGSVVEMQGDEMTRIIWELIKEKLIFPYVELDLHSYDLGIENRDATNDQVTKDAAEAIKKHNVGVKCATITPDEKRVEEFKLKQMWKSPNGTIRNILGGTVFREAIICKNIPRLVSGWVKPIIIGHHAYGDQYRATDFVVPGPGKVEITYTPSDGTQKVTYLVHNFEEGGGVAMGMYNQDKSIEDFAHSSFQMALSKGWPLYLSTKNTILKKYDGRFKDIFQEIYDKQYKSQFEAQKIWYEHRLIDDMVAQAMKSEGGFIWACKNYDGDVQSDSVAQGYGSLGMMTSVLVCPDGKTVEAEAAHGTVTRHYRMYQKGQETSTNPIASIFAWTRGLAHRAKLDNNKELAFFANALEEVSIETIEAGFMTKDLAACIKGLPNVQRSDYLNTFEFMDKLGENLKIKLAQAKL
Isocitrate dehydrogenase [NADP] cytoplasmic (Homo sapiens, UniProt O75874), sequence (O75874 whole entry): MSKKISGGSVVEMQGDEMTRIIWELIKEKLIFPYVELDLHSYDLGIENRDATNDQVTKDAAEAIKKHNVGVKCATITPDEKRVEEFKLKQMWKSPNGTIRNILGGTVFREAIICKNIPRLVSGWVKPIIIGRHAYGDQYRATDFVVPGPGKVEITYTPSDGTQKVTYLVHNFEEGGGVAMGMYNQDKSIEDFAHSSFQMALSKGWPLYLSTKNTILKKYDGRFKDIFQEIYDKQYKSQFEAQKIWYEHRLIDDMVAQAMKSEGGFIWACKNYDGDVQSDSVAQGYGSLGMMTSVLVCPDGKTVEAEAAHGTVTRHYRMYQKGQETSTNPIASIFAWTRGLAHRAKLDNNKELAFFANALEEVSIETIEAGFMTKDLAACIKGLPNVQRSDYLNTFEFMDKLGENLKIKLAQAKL
Isocitrate dehydrogenase [NADP] cytoplasmic (Homo sapiens, UniProt O75874, R132C), sequence (O75874 2-414 R132C limits assumed): as the sequence (O75874 2-414 R132H limits assumed) above, with H131C counted along it

IC50 [1]: 30 nM
microsomal CLint at 1 µM [2]: 75 µL/min/mg
Structure (SMILES): C[C@H](Nc1nccc(N2C(=O)OC[C@@H]2CF)n1)c1cn(-c2ccc(Cl)cc2)cn1

IC50 [1]: 47 nM
microsomal CLint at 1 µM [2]: 101 to 103 µL/min/mg
clearance [4]: 17 mL/min/kg
AUC [5]: 14 µM·h
bioavailability [6]: 67%
Structure (SMILES): C[C@H](Nc1ncc(F)c(N2C(=O)OC[C@@H]2C)n1)c1cn(-c2ccc(Cl)cc2)cn1

IC50 [1]: 24 nM
microsomal CLint at 1 µM [2]: 28 µL/min/mg
Structure (SMILES): C[C@H](Nc1ncc(F)c(N2C(=O)OC[C@@H]2CF)n1)c1cn(-c2ccc(Cl)cc2)cn1

IC50 [1]: 500 nM
microsomal CLint at 1 µM [2]: 34 µL/min/mg
microsomal CLint [7]: 73 µL/min/mg
microsomal CLint [8]: 59 µL/min/mg
Structure (SMILES): C[C@H](Nc1ncc(F)c(N2CCOC2=O)n1)c1cn(-c2ccc(Cl)cc2)cn1

IC50 [1]: 13 nM
microsomal CLint at 1 µM [2]: 448 µL/min/mg
Structure (SMILES): CC[C@H]1COC(=O)N1c1nc(N[C@@H](C)c2cn(-c3ccc(Cl)cc3)cn2)ncc1F

IC50 [1]: 240 nM
microsomal CLint at 1 µM [2]: 237 µL/min/mg
Structure (SMILES): C[C@H](Nc1ncc(F)c(N2C(=O)OC[C@@H]2[C@@H](C)F)n1)c1cn(-c2ccc(Cl)cc2)cn1

IC50 [1]: 22 nM
microsomal CLint at 1 µM [2]: 272 µL/min/mg
Structure (SMILES): C[C@H](Nc1ncc(F)c(N2C(=O)OC[C@@H]2[C@H](C)F)n1)c1cn(-c2ccc(Cl)cc2)cn1

The remaining lines, values behind:

Structure (SMILES): CC(C)[C@H]1COC(=O)N1c1ccnc(N[C@@H](C)c2nc(-c3ccccc3Cl)no2)n1
IC50 [3]: 610 nM
microsomal CLint at 1 µM [2]: 924 µL/min/mg

Structure (SMILES): CC(C)[C@H]1COC(=O)N1c1ccnc(N[C@@H](C)c2nc(-c3ccc(Cl)cc3)no2)n1
microsomal CLint at 1 µM [2]: 302 µL/min/mg

Structure (SMILES): CC(C)[C@H]1COC(=O)N1c1ccnc(N[C@@H](C)c2cn(-c3ccc(Cl)cc3)cn2)n1
IC50 [1]: 15 nM
microsomal CLint at 1 µM [2]: 489 µL/min/mg

Structure (SMILES): CC(Nc1nccc(N2CCOC2=O)n1)c1ncc(Oc2ccc(F)cc2)cn1 (racemic)
IC50 [3]: 8800 nM
microsomal CLint at 1 µM [2]: 35 µL/min/mg

Structure (SMILES): C[C@H](Nc1nccc(N2C(=O)OC[C@@H]2[C@H](C)F)n1)c1cn(-c2ccc(Cl)cc2)cn1
microsomal CLint at 1 µM [2]: 148 µL/min/mg

Structure (SMILES): C[C@H](Nc1ncc(F)c(N2C(=O)OC(C)(C)C2(C)C)n1)c1nc(-c2ccc(Cl)cc2)no1
microsomal CLint at 1 µM [2]: 170 µL/min/mg

Structure (SMILES): CC(C)[C@H]1COC(=O)N1c1ccnc(N[C@@H](C)c2ncc(Oc3ccc(F)cc3)cn2)n1
IC50 [3]: 39 nM
microsomal CLint at 1 µM [2]: 238 µL/min/mg

Structure (SMILES): C[C@H](Nc1nccc(N2C(=O)OC[C@@H]2[C@H](C)F)n1)c1cn(-c2ccc(C(F)F)cc2)cn1
clearance [4]: 20 mL/min/kg
AUC [5]: 15 µM·h
bioavailability [6]: 82%
solubility [9]: 422 µM (≈ 188 µg/mL)
Kp [10]: < 0.1
PPB at 4 h, 5 µM [11]: 0.95
PPB at 4 h, 5 µM [12]: 0.92

Structure (SMILES): C[C@H](Nc1nccc(N2C(=O)OC[C@@H]2CF)n1)c1cn(-c2ccc(C(F)(F)F)cc2)cn1
IC50 [1]: 39 nM
microsomal CLint at 1 µM [2]: 7 to 7.7 µL/min/mg
microsomal CLint [7]: 11 µL/min/mg
clearance [4]: 2.6 mL/min/kg
AUC [5]: 180 µM·h
bioavailability [6]: 127%
solubility [9]: 124 µM (≈ 55.8 µg/mL)
clearance [13]: 5 mL/min/kg
AUC [14]: 172 µM·h
bioavailability [15]: 149%
IC50 [16]: 2520 nM
IC50 [17]: 21 nM
IC50 [18]: 45 nM
Ratio IC50 [19]: 50 to 100
Ratio IC50 [20]: 50 to 100
Time [21]: 24 h
inhibition in vivo at 150 mg/kg [22]: > 90%
Kp [10]: 0.17
PPB at 4 h, 5 µM [11]: 0.98
PPB at 4 h, 5 µM [12]: 0.98
